In ChEMBL document CHEMBL4406801, “Novel Human Aminopeptidase N Inhibitors: Discovery and Optimization of Subsite Binding Interactions” (J Med Chem, 2019):
≈ marks a conversion by molar mass, not a printed value. Calls of active or inactive are those of the source. The rule behind the calls is not given here.

Assays:
[1] = molecular target: Matrix metalloproteinase-9 (Homo sapiens, UniProt P14780); assay: Inhibition of MMP9 (unknown origin) using QF-24 as substrate preincubated for 1 hr followed by substrate addition and measured at 1 min interval for 1 hr by fluorescence assay
[2] = molecular target: Neutrophil collagenase (Homo sapiens) (UniProt P22894); assay: Inhibition of MMP8 (unknown origin) using QF-24 as substrate preincubated for 1 hr followed by substrate addition and measured at 1 min interval for 1 hr by fluorescence assay
[3] = molecular target: 72 kDa type IV collagenase (Homo sapiens, UniProt P08253); assay: Inhibition of MMP2 (unknown origin) using QF-24 as substrate preincubated for 1 hr followed by substrate addition and measured at 1 min interval for 1 hr by fluorescence assay
Aminopeptidase N [4] = molecular target: T1, Aminopeptidase N (Homo sapiens, UniProt P15144); assay: Inhibition of soluble human APN ectodomain stably expressed in HEK293 GnTI(-) cells using H-Leu-NHMec as substrate preincubated for 10 mins followed by substrate addition and measured for 1 hr by spectrofluorimetric method; settings: read-out: Ki(app)
[5] = molecular target: T2, Matrilysin (Homo sapiens) (UniProt P09237); assay: Inhibition of MMP7 (unknown origin) using QF-24 as substrate preincubated for 1 hr followed by substrate addition and measured at 1 min interval for 1 hr by fluorescence assay
T2 sequence (whole entry): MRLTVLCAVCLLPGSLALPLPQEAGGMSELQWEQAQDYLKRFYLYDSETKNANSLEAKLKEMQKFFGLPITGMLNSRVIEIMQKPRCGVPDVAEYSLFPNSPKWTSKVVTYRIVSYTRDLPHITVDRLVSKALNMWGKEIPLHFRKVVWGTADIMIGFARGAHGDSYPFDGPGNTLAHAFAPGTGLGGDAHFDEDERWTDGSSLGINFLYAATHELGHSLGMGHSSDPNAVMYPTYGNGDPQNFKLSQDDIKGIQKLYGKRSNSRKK

[6] = Inhibition of Plasmodium falciparum M1 aminopeptidase; settings: read-out: Ki(app)
[7] = Cytotoxicity against human AD293 cells measured after 72 hrs by celltitre-blue assay; type: cell-based
[8] = Half life in Swiss mouse plasma at 1000 ng/ml by LC-MS analysis; type: ADME, cell-free
[9] = Kinetic solubility of the compound in 0.01 M HCl at pH 2 after 30 mins by nephelometry; type: physicochemical; settings: read-out: Kinetic_solubility
Procedure, shortened: (§1)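 Kinetic solubility read by nephelometry under pH 2 (stomach-like) and pH 6.5 (upper fasted small intestine-like) conditions.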

[10] = Kinetic solubility of the compound in phosphate buffer at pH 6.5 after 30 mins by nephelometry; type: physicochemical; settings: read-out: Kinetic_solubility; procedure, shortened: as §1
Aminopeptidase N [11] = molecular target: T1, Aminopeptidase N; assay: Potency index, ratio of bestatin Ki(app) to test compound Ki(app) for soluble human APN ectodomain stably expressed in HEK293 GnTI(-) cells; type: cell-based
[12] = Half life in human liver microsomes at 1 uM in presence of NADPH; type: ADME, Microsome
[13] = Intrinsic clearance in human liver microsomes assessed per mg protein at 1 uM in presence of NADPH; type: ADME, Microsome; settings: read-out: CLH
[14] = Partition coefficient, log D of compound at pH 7.4 by HPLC analysis; type: physicochemical; settings: octanol/water
Procedure, shortened: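 LogD at pH 7.4 estimated by a chromatographic method.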

[15] = Intrinsic clearance in mouse liver microsomes assessed per mg protein at 1 uM in presence of NADPH; type: ADME, Microsome; settings: read-out: CLH
[16] = Half life in human plasma at 1000 ng/ml by LC-MS analysis; type: ADME, cell-free
[17] = Half life in mouse liver microsomes at 1 uM in presence of NADPH; type: ADME, Microsome
[18] = Solubility of the compound in methanol; type: physicochemical
Aminopeptidase N [19] = molecular target: T1, Aminopeptidase N; assay: Potency index, ratio of tosedostat Ki(app) to test compound Ki(app) for soluble human APN ectodomain stably expressed in HEK293 GnTI(-) cells; type: cell-based

T1 sequence (P15144 whole entry, the tested form may be a part): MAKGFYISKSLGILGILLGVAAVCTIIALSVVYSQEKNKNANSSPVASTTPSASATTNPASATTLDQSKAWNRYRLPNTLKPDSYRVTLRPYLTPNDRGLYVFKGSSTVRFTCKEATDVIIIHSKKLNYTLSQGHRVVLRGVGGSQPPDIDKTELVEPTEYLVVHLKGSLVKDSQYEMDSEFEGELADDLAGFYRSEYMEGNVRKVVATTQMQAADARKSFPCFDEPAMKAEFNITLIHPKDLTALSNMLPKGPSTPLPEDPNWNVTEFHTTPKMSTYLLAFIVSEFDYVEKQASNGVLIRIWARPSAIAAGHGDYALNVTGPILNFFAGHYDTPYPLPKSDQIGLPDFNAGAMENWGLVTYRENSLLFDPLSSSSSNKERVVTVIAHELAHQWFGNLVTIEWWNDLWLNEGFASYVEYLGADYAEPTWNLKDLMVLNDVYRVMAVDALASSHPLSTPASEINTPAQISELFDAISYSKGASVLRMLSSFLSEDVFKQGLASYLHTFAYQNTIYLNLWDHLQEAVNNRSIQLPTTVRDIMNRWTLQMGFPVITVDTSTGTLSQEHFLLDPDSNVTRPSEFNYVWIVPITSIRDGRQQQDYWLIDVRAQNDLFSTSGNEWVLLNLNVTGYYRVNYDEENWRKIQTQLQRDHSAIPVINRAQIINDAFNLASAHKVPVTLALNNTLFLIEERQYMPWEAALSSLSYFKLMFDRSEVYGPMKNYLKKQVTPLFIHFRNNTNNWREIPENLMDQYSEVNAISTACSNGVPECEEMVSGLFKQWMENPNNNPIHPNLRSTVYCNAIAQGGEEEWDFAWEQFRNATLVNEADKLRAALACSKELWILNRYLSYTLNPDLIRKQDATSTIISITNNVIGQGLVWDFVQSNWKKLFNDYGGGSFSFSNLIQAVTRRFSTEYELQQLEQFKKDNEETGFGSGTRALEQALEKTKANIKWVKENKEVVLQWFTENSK
Chain of Neutrophil collagenase (Homo sapiens) (P22894 101-467 limits assumed): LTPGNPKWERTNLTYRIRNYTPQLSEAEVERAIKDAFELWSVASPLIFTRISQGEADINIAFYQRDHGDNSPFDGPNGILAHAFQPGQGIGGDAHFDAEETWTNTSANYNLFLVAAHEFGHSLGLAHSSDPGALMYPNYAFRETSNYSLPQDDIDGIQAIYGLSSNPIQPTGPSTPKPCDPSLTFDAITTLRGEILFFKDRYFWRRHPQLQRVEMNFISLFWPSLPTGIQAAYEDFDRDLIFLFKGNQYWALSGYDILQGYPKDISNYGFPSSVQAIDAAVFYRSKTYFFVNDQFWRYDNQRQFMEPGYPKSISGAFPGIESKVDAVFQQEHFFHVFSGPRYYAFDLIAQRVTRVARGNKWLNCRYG
Chain of Matrix metalloproteinase-9 (P14780 whole entry): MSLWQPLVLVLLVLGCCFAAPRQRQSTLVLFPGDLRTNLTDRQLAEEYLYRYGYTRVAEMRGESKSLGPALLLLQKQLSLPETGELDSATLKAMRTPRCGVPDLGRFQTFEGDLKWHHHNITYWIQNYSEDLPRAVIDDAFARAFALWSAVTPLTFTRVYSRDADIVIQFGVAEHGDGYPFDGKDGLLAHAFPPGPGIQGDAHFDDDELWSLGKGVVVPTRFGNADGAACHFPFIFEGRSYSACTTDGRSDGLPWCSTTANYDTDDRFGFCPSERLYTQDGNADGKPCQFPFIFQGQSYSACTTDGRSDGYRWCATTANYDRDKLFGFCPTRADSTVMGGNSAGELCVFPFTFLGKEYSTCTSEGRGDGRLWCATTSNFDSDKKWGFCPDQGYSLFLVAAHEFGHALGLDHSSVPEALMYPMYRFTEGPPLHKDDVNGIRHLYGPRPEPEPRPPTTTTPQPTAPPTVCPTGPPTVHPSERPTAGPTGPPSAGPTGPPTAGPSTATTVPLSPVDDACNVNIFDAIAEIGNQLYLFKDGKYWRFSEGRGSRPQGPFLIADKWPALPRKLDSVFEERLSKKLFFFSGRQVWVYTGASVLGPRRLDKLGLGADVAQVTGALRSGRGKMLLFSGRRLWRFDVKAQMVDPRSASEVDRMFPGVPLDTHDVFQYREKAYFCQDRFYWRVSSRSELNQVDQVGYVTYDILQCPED
Chain of 72 kDa type IV collagenase (P08253 whole entry, the tested form may be a part): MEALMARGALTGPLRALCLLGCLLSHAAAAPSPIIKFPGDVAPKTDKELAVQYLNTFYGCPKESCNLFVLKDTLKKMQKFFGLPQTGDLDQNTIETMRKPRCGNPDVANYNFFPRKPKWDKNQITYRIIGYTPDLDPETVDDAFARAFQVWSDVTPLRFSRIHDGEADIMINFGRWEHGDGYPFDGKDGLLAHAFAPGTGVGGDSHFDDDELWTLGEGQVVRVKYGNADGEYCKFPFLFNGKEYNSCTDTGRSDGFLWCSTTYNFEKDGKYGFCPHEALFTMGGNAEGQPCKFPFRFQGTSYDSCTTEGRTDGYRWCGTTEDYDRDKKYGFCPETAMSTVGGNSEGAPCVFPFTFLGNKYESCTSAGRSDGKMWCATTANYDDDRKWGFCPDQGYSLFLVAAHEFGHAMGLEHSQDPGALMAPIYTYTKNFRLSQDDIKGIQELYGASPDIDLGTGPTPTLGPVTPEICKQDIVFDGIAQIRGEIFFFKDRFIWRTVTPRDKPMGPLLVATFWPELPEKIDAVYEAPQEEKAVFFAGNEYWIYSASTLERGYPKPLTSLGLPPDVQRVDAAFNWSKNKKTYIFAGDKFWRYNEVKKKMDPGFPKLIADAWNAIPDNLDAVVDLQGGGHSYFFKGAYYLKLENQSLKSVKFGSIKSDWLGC

CC(C)C[C@@H](C(=O)N[C@H](C(=O)OC1CCCC1)c1ccccc1)[C@H](O)C(=O)NO [TOSEDOSTAT]
IC50 [1]: 1.5 µM
inhibition [2]: Active
IC50 [3]: 0.19 µM
Ki (Aminopeptidase N [4]): 1.18 µM
inhibition [5]: Active
Ki [6]: 6.15 µM

CS(=O)(=O)Nc1ccc(C(=O)NC(C(=O)NO)c2ccc(-c3cc(F)c(F)c(F)c3)cc2)cc1 (stereo not drawn)
IC50 [1]: > 100 µM
CC50 at 72 h [7]: 41 µM
inhibition [2]: inactive
half-life at 1000 ng/ml [8]: > 17 h
solubility kinetic at 0.5 h [9]: 12.5 to 25 µg/mL (≈ 25.3 to 50.7 µM)
solubility kinetic at 0.5 h [10]: 12.5 to 25 µg/mL (≈ 25.3 to 50.7 µM)
Ratio Ki(app) (Aminopeptidase N [11]): 527
half-life at 1 µM [12]: > 4.17 h
IC50 [3]: 1.3 µM
microsomal CLint at 1 µM [13]: < 7 µL/min/mg
Ki (Aminopeptidase N [4]): 0.0045 µM
inhibition [5]: inactive
logD [14]: 2.8
microsomal CLint at 1 µM [15]: < 7 µL/min/mg
half-life at 1000 ng/ml [16]: > 17 h
half-life at 1 µM [17]: > 4.17 h

COC(=O)C(NC(=O)CC(=O)O)c1ccc(-c2cc(F)c(F)c(F)c2)cc1 (stereo not drawn)
solubility [18]: Insoluble

O=C(Cc1ccc(F)c(O)c1)NC(C(=O)NO)c1ccc(-c2cc(F)c(F)c(F)c2)cc1 (stereo not drawn)
solubility [18]: Insoluble

O=C(NC(C(=O)NO)c1ccc(-c2cc(F)c(F)c(F)c2)cc1)c1ccc(O)c(O)c1 (stereo not drawn)
solubility [18]: Insoluble

O=C(Cc1ccc(O)c(F)c1)NC(C(=O)NO)c1ccc(-c2cc(F)c(F)c(F)c2)cc1 (stereo not drawn)
solubility [18]: Insoluble

O=C(Cc1ccc(O)cc1)NC(C(=O)NO)c1ccc(-c2cc(F)c(F)c(F)c2)cc1 (stereo not drawn)
solubility [18]: Insoluble

O=C(Cc1ccc(O)c(O)c1)NC(C(=O)NO)c1ccc(-c2cc(F)c(F)c(F)c2)cc1 (stereo not drawn)
solubility [18]: Insoluble

O=C(NO)C(NCc1ccc(F)c(O)c1)c1ccc(-c2cc(F)c(F)c(F)c2)cc1 (stereo not drawn)
Ki (Aminopeptidase N [4]): > 1000 µM

CNC(=O)[C@@H](NC(=O)[C@H](CC(C)C)[C@H](O)C(=O)NO)C(C)(C)C
inhibition [2]: Active
inhibition [5]: Active

CC(C)(C)C(=O)NC(C(=O)NO)c1ccc(-c2cc(F)c(F)c(F)c2)cc1 (stereo not drawn)
Ratio Ki(app) (Aminopeptidase N [19]): 10 to 20
inhibition [2]: inactive
Ratio Ki(app) (Aminopeptidase N [11]): 10 to 20
Ki (Aminopeptidase N [4]): 0.118 µM
inhibition [5]: inactive
Ki [6]: 0.331 µM

CC(C)C[C@H](NC(=O)[C@@H](O)[C@H](N)Cc1ccccc1)C(=O)O [UBENIMEX]
Ki [6]: 1.53 µM

NS(=O)(=O)Nc1ccc(C(=O)NC(C(=O)NO)c2ccc(-c3cc(F)c(F)c(F)c3)cc2)cc1 (stereo not drawn)
IC50 [1]: > 100 µM
CC50 at 72 h [7]: 149 µM
inhibition [2]: inactive
half-life at 1000 ng/ml [8]: > 17 h
solubility kinetic at 0.5 h [9]: 6.3 to 12.5 µg/mL (≈ 12.7 to 25.3 µM)
solubility kinetic at 0.5 h [10]: 12.5 to 25 µg/mL (≈ 25.3 to 50.6 µM)
half-life at 1 µM [12]: > 4.17 h
IC50 [3]: 2.1 µM
microsomal CLint at 1 µM [13]: < 7 µL/min/mg
Ki (Aminopeptidase N [4]): 0.0082 µM
inhibition [5]: inactive
logD [14]: 2.6
microsomal CLint at 1 µM [15]: < 7 µL/min/mg
half-life at 1000 ng/ml [16]: > 17 h
half-life at 1 µM [17]: > 4.17 h
